Reference: article PMC7415440 (Drug Design, Development and Therapy, 2020)

Experiments:
tMCAO stroke model = tMCAO stroke model using monkeys; cited from earlier work
[1] = SAD study safety and tolerability assessment; assay type: in vivo, human; details: for Number of Subjects with AEs (%) / Number of Subjects with Drug Related AEs (% total): 6 subjects
Outline: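 Randomised, double-blind, placebo-controlled trial in healthy Korean males (active:placebo 6:2 per group), single iv infusion in normal saline over 0.5 h at 35–600 mg. Dose escalation was decided by the DSMB. Subjects were in-house days 1–2, revisited day 3, and had follow-up 7 days post-dose. Monitoring covered vital signs, 12-lead ECG, haematology, chemistry, urinalysis, physical exams and AEs, with relationship to drug assigned.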

[2] = MAD study safety and tolerability assessment; assay type: in vivo, human; details: for Number of Subjects with AEs (%) / Number of Subjects with Drug Related AEs (% total): 6 subjects
Outline: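 Double-blind, placebo-controlled trial in healthy Korean males (active:placebo 6:2 per group), infused iv in normal saline over 1 h every 12 h, seven doses over 3.5 days, at 150, 300 or 450 mg. Subjects were in-house days 1–5, with follow-up 8 days after the last dose. Monitoring covered vital signs, 12-lead ECG, clinical labs, physical exams and AEs, with intensity and relationship to drug recorded.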

Multiple ascending dose = assay type: in vivo, human
Outline: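 Seven 1 h iv saline infusions every 12 h. Plasma sampled to 12 h after the first dose, predose at 60 and 72 h, then to 96 h; urine collected in 4–12 h intervals after the first and last doses. HPLC-MS/MS with deuterated internal standard; plasma range 10–30,000 ng/mL, urine 50–150,000 ng/mL. Noncompartmental analysis on actual sampling times; AUCτ by trapezoidal rule; CLR as Ae/AUClast.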

[3] = single iv dose, n=40, number of subjects [cases]
[4] = multiple iv doses, n=24, number of subjects [cases]
[5] = multiple iv 150 mg over 1 h every 12 h x7, n=6, mean (SD)
[6] = multiple iv 300 mg over 1 h every 12 h x7, n=6, mean (SD)
[7] = multiple iv 450 mg over 1 h every 12 h x7, n=6, mean (SD)
[8] = multiple iv, all doses 150-450 mg, Total n=18, mean (SD)

For `CCOc1cc(CN2CCOCC2)cc2[nH]c(=O)c3c(c12)NCCC3.Cl.Cl.O.O` [JPI-289], the “decrease in infarction volume” value (tMCAO stroke model) is given as 53%, the “intensity of AEs” value ([1]; SAD) is given as “mild in intensity” and the “abnormalities in laboratory tests, physical examinations, vital signs, or electrocardiograms” value ([1]; SAD and MAD) is given as “No clinically significant abnormalities”. The “intensity of AEs” value ([1]; SAD and MAD studies together) was “all mild in intensity”, the maximum tolerated dose ([1]; SAD, decided by DSMB, dizziness as dose-limiting toxicity) was 600 mg and the tolerability ([1]; SAD, dose range 35–600 mg) was “well tolerated”. The “serious AEs” value ([1]; entire course of the study (SAD and MAD)) was “No serious AEs occurred”, the “Number of Subjects with AEs (%)” value ([1]; single iv dose 35 mg) was 3 (50.0) and the “Number of Subjects with Drug Related AEs (% total)” value (shortened to “Number of Subjects … (% total)”) ([1]; single iv dose 35 mg) was 1 (16.7). The “Number of Subjects with AEs (%)” value ([1]; single iv dose 75 mg) was 0 (0.0), the “Number of Subjects … (% total)” value ([1]; single iv dose 75 mg) was 0 (0.0) and the “Number of Subjects with AEs (%)” value ([1]; single iv dose 150 mg) was 0 (0.0). The “Number of Subjects … (% total)” value ([1]; single iv dose 150 mg) was 0 (0.0), the “Number of Subjects with AEs (%)” value ([1]; single iv dose 300 mg) was 0 (0.0) and the “Number of Subjects … (% total)” value ([1]; single iv dose 300 mg) was 0 (0.0). For the same compound, the “Number of Subjects with AEs (%)” value ([1]; single iv dose 600 mg) was 3 (50.0), the “Number of Subjects … (% total)” value ([1]; single iv dose 600 mg) was 3 (50.0) and the “Abdominal discomfort, Drug-Related” value [1, 3] was 0 [0]. The “Abdominal discomfort, Not Related” value [1, 3] was 0 [0], the “Abdominal discomfort, Total” value [1, 3] was 0 [0] and the “Bilirubin total increased, Drug-Related” value [1, 3] was 1 [1]. For the same compound, the “Bilirubin total increased, Not Related” value [1, 3] was 0 [0], the “Bilirubin total increased, Total” value [1, 3] was 1 [1] and the “Diarrhea, Drug-Related” value [1, 3] was 0 [0]. The “Diarrhea, Not Related” value [1, 3] was 1 [1], the “Diarrhea, Total” value [1, 3] was 1 [1] and the “Dizziness, Drug-Related” value [1, 3] was 3 [4]. The “Dizziness, Not Related” value [1, 3] was 0 [0], the “Dizziness, Total” value [1, 3] was 3 [4] and the “Fever, Drug-Related” value [1, 3] was 0 [0]. For the same compound, the “Fever, Not Related” value [1, 3] was 0 [0], the “Fever, Total” value [1, 3] was 0 [0] and the “Headache, Drug-Related” value [1, 3] was 0 [0]. For the same compound, the “Headache, Not Related” value [1, 3] was 0 [0], the “Headache, Total” value [1, 3] was 0 [0] and the “Heart rate increased, Drug-Related” value [1, 3] was 0 [0]. For the same compound, the “Heart rate increased, Not Related” value [1, 3] was 1 [1], the “Heart rate increased, Total” value [1, 3] was 1 [1] and the “Sinus tachycardia, Drug-Related” value [1, 3] was 0 [0]. For the same compound, the “Sinus tachycardia, Not Related” value [1, 3] was 0 [0], the “Sinus tachycardia, Total” value [1, 3] was 0 [0] and the “Stomatitis, Drug-Related” value [1, 3] was 0 [0]. The “Stomatitis, Not Related” value [1, 3] was 0 [0], the “Stomatitis, Total” value [1, 3] was 0 [0] and the “Urticaria, Drug-Related” value [1, 3] was 0 [0]. The “Urticaria, Not Related” value [1, 3] was 0 [0], the “Urticaria, Total” value [1, 3] was 0 [0] and the “intensity of AEs” value ([2]; MAD) was “mild in intensity”. For the same compound, the tolerability ([2]; MAD, dose range 150–450 mg) was “well tolerated”, the “total number of AEs” value ([2]; MAD, in seven subjects) was 12 and the “Number of Subjects with AEs (%)” value ([2]; multiple iv doses 150 mg) was 0 (0.0). The “Number of Subjects … (% total)” value ([2]; multiple iv doses 150 mg) was 0 (0.0), the “Number of Subjects with AEs (%)” value ([2]; multiple iv doses 300 mg) was 1 (16.7) and the “Number of Subjects … (% total)” value ([2]; multiple iv doses 300 mg) was 1 (16.7). For the same compound, the “Number of Subjects with AEs (%)” value ([2]; multiple iv doses 450 mg) was 5 (83.3), the “Number of Subjects … (% total)” value ([2]; multiple iv doses 450 mg) was 4 (66.7) and the “Abdominal discomfort, Drug-Related” value [2, 4] was 0 [0]. For the same compound, the “Abdominal discomfort, Not Related” value [2, 4] was 1 [1], the “Abdominal discomfort, Total” value [2, 4] was 1 [1] and the “Bilirubin total increased, Drug-Related” value [2, 4] was 1 [1]. For the same compound, the “Bilirubin total increased, Not Related” value [2, 4] was 0 [0], the “Bilirubin total increased, Total” value [2, 4] was 1 [1] and the “Diarrhea, Drug-Related” value [2, 4] was 0 [0]. For the same compound, the “Diarrhea, Not Related” value [2, 4] was 1 [1], the “Diarrhea, Total” value [2, 4] was 1 [1] and the “Dizziness, Drug-Related” value [2, 4] was 2 [2]. For the same compound, the “Dizziness, Not Related” value [2, 4] was 0 [0], the “Dizziness, Total” value [2, 4] was 2 [2] and the “Fever, Drug-Related” value [2, 4] was 1 [1]. The “Fever, Not Related” value [2, 4] was 0 [0], the “Fever, Total” value [2, 4] was 1 [1] and the “Headache, Drug-Related” value [2, 4] was 2 [2]. The “Headache, Not Related” value [2, 4] was 0 [0], the “Headache, Total” value [2, 4] was 2 [2] and the “Heart rate increased, Drug-Related” value [2, 4] was 0 [0]. The “Heart rate increased, Not Related” value [2, 4] was 0 [0], the “Heart rate increased, Total” value [2, 4] was 0 [0] and the “Sinus tachycardia, Drug-Related” value [2, 4] was 1 [1]. The “Sinus tachycardia, Not Related” value [2, 4] was 0 [0], the “Sinus tachycardia, Total” value [2, 4] was 1 [1] and the “Stomatitis, Drug-Related” value [2, 4] was 1 [1]. For the same compound, the “Stomatitis, Not Related” value [2, 4] was 0 [0], the “Stomatitis, Total” value [2, 4] was 1 [1] and the “Urticaria, Drug-Related” value [2, 4] was 2 [2]. The “Urticaria, Not Related” value [2, 4] was 0 [0], the “Urticaria, Total” value [2, 4] was 2 [2] and the “AUCτ,1st dose” value (Multiple ascending dose; [5]) was 4766.06 (878.28) ng·h/mL. For the same compound, the “AUCτ,ss” value (Multiple ascending dose; [5]) was 7696.21 (1157.59) ng·h/mL, the “Ae,1st dose” value (Multiple ascending dose; [5]) was 3.98 (1.21) mg and the “Ae,last dose” value (Multiple ascending dose; [5]) was 5.48 (1.64) mg. For the same compound, the “CLR,1st dose” value (Multiple ascending dose; [5]) was 0.84 (0.21) L/h, the “CLR,last dose” value (Multiple ascending dose; [5]) was 0.73 (0.24) L/h and the CLss (Multiple ascending dose; [5]) was 19.91 (3.37) L/h. For the same compound, the “Cav,ss” value (Multiple ascending dose; [5]) was 641.35 (96.47) ng/mL, the “Cmax,1st dose” value (Multiple ascending dose; [5]) was 1728.17 (353.61) ng/mL and the “Cmax,ss” value (Multiple ascending dose; [5]) was 2023.47 (460.41) ng/mL. The “Observed AI (accumulation index)” value (Multiple ascending dose; [5]) was 1.64 (0.21), the “Vd,ss” value (Multiple ascending dose; [5]) was 112.20 (31.78) L and the Vz (Multiple ascending dose; [5]) was 85.65 (17.01) L. For the same compound, the “t1/2,eff” value (Multiple ascending dose; [5]) was 1.88 (0.13) L, the t1/2z (Multiple ascending dose; [5]) was 2.44 h and the “AUCτ,1st dose” value (Multiple ascending dose; [6]) was 14,809.79 (2793.29) ng·h/mL. For the same compound, the “AUCτ,ss” value (Multiple ascending dose; [6]) was 22,608.80 (5198.68) ng·h/mL, the “Ae,1st dose” value (Multiple ascending dose; [6]) was 11.74 (3.77) mg and the “Ae,last dose” value (Multiple ascending dose; [6]) was 13.87 (5.36) mg. The “CLR,1st dose” value (Multiple ascending dose; [6]) was 0.80 (0.25) L/h, the “CLR,last dose” value (Multiple ascending dose; [6]) was 0.61 (0.14) L/h and the CLss (Multiple ascending dose; [6]) was 13.95 (3.63) L/h. The “Cav,ss” value (Multiple ascending dose; [6]) was 1884.07 (433.23) ng/mL, the “Cmax,1st dose” value (Multiple ascending dose; [6]) was 4747.25 (798.21) ng/mL and the “Cmax,ss” value (Multiple ascending dose; [6]) was 5658.20 (804.71) ng/mL. The “Observed AI (accumulation index)” value (Multiple ascending dose; [6]) was 1.52 (0.22), the “Vd,ss” value (Multiple ascending dose; [6]) was 74.92 (11.18) L and the Vz (Multiple ascending dose; [6]) was 67.95 (11.04) L. The “t1/2,eff” value (Multiple ascending dose; [6]) was 2.46 (0.67) L, the t1/2z (Multiple ascending dose; [6]) was 2.74 h and the “AUCτ,1st dose” value (Multiple ascending dose; [7]) was 28,278.07 (6412.76) ng·h/mL. The “AUCτ,ss” value (Multiple ascending dose; [7]) was 50,840.74 (19,417.91) ng·h/mL, the “Ae,1st dose” value (Multiple ascending dose; [7]) was 25.66 (5.03) mg and the “Ae,last dose” value (Multiple ascending dose; [7]) was 40.71 (20.87) mg. For the same compound, the “CLR,1st dose” value (Multiple ascending dose; [7]) was 0.92 (0.16) L/h, the “CLR,last dose” value (Multiple ascending dose; [7]) was 0.77 (0.22) L/h and the CLss (Multiple ascending dose; [7]) was 9.78 (3.11) L/h. For the same compound, the “Cav,ss” value (Multiple ascending dose; [7]) was 4236.73 (1618.16) ng/mL, the “Cmax,1st dose” value (Multiple ascending dose; [7]) was 8070.98 (1320.10) ng/mL and the “Cmax,ss” value (Multiple ascending dose; [7]) was 11,921.28 (1655.56) ng/mL. The “Observed AI (accumulation index)” value (Multiple ascending dose; [7]) was 1.76 (0.28), the “Vd,ss” value (Multiple ascending dose; [7]) was 72.06 (8.72) L and the Vz (Multiple ascending dose; [7]) was 63.02 (8.23) L. For the same compound, the “t1/2,eff” value (Multiple ascending dose; [7]) was 3.05 (0.97) L, the t1/2z (Multiple ascending dose; [7]) was 3.5 h and the “AUCτ,1st dose” value (Multiple ascending dose; [8]) was 15,951.31 (10,623.66) ng·h/mL. The “AUCτ,ss” value (Multiple ascending dose; [8]) was 27,048.58 (21,404.87) ng·h/mL, the “Ae,1st dose” value (Multiple ascending dose; [8]) was 13.79 (9.86) mg and the “Ae,last dose” value (Multiple ascending dose; [8]) was 20.02 (19.40) mg. For the same compound, the “CLR,1st dose” value (Multiple ascending dose; [8]) was 0.85 (0.20) L/h, the “CLR,last dose” value (Multiple ascending dose; [8]) was 0.70 (0.21) L/h and the CLss (Multiple ascending dose; [8]) was 14.54 (5.33) L/h. The “Cav,ss” value (Multiple ascending dose; [8]) was 2254.05 (1783.74) ng/mL, the “Cmax,1st dose” value (Multiple ascending dose; [8]) was 4848.80 (2800.32) ng/mL and the “Cmax,ss” value (Multiple ascending dose; [8]) was 6534.32 (4330.54) ng/mL. For the same compound, the “Observed AI (accumulation index)” value (Multiple ascending dose; [8]) was 1.64 (0.24), the “Vd,ss” value (Multiple ascending dose; [8]) was 86.39 (26.65) L and the Vz (Multiple ascending dose; [8]) was 72.21 (15.52) L. For the same compound, the “t1/2,eff” value (Multiple ascending dose; [8]) was 2.46 (0.81) L and the t1/2z (Multiple ascending dose; [8]) was 2.89 h.
